For one data set, the system named is Escherichia coli. As to the kind of experiment: Antimicrobial activity against Escherichia coli BL21. Format: functional. The method, boiled down:
(§1)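 MICs were determined by standard methods on the gram-negative strains and on S. aureus strains 6538p (methicillin-sensitive) and BBA-41 (methicillin-resistant). Peptides had acetylated N termini and amidated C termini, and were purified by RP-HPLC. Reported as the range of values seen in at least three independent experiments.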

Another data set deals with Pseudomonas aeruginosa. As to the kind of experiment: Antimicrobial activity against Pseudomonas aeruginosa PAO1. Type of data set: functional. Put shortly: as §1
Data set [1] relates to Staphylococcus aureus. As to the kind of experiment: Antimicrobial activity against Staphylococcus aureus 6538p. Format: functional. The method, boiled down: as §1
Data set [2] has as its system Staphylococcus aureus. As to the kind of experiment: Antimicrobial activity against Staphylococcus aureus BBA-41. Type of data set: functional. The method, boiled down:
as §1

In data set [3] the test system is Staphylococcus epidermidis. Nature of the data set: Antimicrobial activity against Staphylococcus epidermidis. Type of data set: functional.
A further data set is filed under the species Homo sapiens. As to the kind of experiment: Hemolysis of human erythrocyte at 64 uM. Format: ADME. Put shortly: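 Peptide (64 μM) was incubated with a 1% suspension of fresh human erythrocytes at 37°C for 1 h. Released hemoglobin was measured and expressed relative to cells lysed with 1% Triton X-100. Values are means of multiple independent experiments.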

Data set [4] can be described thus: Selectivity index, Ratio of MIC for Escherichia coli BL21 to fraction of human erythrocyte hemolysis at 64 uM. Format: functional.
Data set [5] in a line: Selectivity index, Ratio of MIC for Pseudomonas aeruginosa PAO1 to fraction of human erythrocyte hemolysis at 64 uM. Type of data set: functional.
Data set [6] can be described thus: Selectivity index, Ratio of MIC for Staphylococcus aureus 6538p to fraction of human erythrocyte hemolysis at 64 uM. Type of data set: functional.
Data set [7] is described as follows: Selectivity index, Ratio of MIC for Staphylococcus epidermidis to fraction of human erythrocyte hemolysis at 64 uM. Type of data set: functional.
Data set [8] relates to RAW264.7. Nature of the data set: Cytotoxicity against mouse RAW264.7 cell assessed as survival rate. Format: functional. Details: concentration or dose not given beside the values. Put shortly: (§2)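 Cultured murine macrophages were exposed to peptide at a final concentration of 30 μM or 10 μM, depending on the peptide. Viability was read by MTT conversion to formazan. Results are percent survival versus buffer-treated controls, as mean and standard error of the mean of at least three independent experiments.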

Data set [9] concerns J774.A1. As to the kind of experiment: Cytotoxicity against mouse […] cell assessed as survival rate. Type of data set: functional. Details: concentration or dose not given beside the values. Put shortly: as §2
In data set [10] the test system is RAW264.7. As to the kind of experiment: Cytotoxicity against mouse RAW264.7 cell assessed as survival rate at 10 uM. Type of data set: functional. Put shortly: as §2
The subject of data set [11] is J774.A1. Nature of the data set: Cytotoxicity against mouse […] cell assessed as survival rate at 10 uM. Type of data set: functional. The method, boiled down: as §2

In brackets after ≈: the same amount, converted by molar mass. Peptide text beside a SMILES is read from it.

As a reminder, the MIC is the smallest concentration in the dilution series that meets the test's criterion for growth inhibition. As for `CC[C@H](C)[C@H](NC(=O)[C@H](CCCCN)NC(=O)[C@H](CCCCN)NC(=O)[C@H](Cc1ccccc1)NC(=O)[C@H](CCCCN)NC(=O)[C@H](CCCCN)NC(=O)[C@H](Cc1c[nH]c2ccccc12)NC(=O)[C@H](CCCCN)NC(C)=O)C(=O)NCC(=O)N[C@@H](C)C(=O)N[C@H](C(=O)N[C@@H](CC(C)C)C(=O)N[C@@H](CCCCN)C(=O)N[C@@H](CCCCN)C(=O)N[C@@H](CC(C)C)C(N)=O)C(C)C` (Ac-KWKKFKKIGAVLKKL-NH2), the MIC against Escherichia coli is 1 µM (≈ 1.86 µg/mL); against Pseudomonas aeruginosa, 1 µM (≈ 1.86 µg/mL); against Staphylococcus aureus [1], more than 16 µM; against Staphylococcus aureus [2] it was more than 16 µM; in data set [3] it was 0.5 µM (≈ 0.928 µg/mL). This compound displayed a Hemolysis in the data set listed under Homo sapiens of 3%. For the same compound, the “Selectivity Index” value in [4] is 16.7; in data set [5], 8.3; in data set [6], less than 0.5; in [7], 68. Further, the figures for the Activity with RAW264.7 [8] and in the data set with J774.A1 [9] were 104% and 94%, respectively.

For the compound `CC[C@H](C)[C@H](NC(=O)[C@H](CCCCN)NC(=O)[C@H](CCCCN)NC(=O)[C@H](Cc1ccccc1)NC(=O)[C@H](CCCCN)NC(=O)[C@H](CCCCN)NC(=O)[C@H](Cc1c[nH]c2ccccc12)NC(=O)[C@H](CCCCN)NC(C)=O)C(=O)NCC(=O)N[C@@H](C)C(=O)N[C@H](C(=O)N[C@@H](CC(C)C)C(=O)N[C@@H](CCCCN)C(=O)N[C@H](C(=O)N[C@@H](CC(C)C)C(N)=O)C(C)C)C(C)C` (Ac-KWKKFKKIGAVLKVL-NH2), the minimal inhibitory concentration (MIC) was 0.25 µM (≈ 0.457 µg/mL) against Escherichia coli; 0.5 µM (≈ 0.914 µg/mL) against Pseudomonas aeruginosa; 16 µM (≈ 29.2 µg/mL) with Staphylococcus aureus [1]; more than 16 µM with Staphylococcus aureus [2]; 0.5 µM (≈ 0.914 µg/mL) in data set [3]. Also, the Hemolysis in the data set listed under Homo sapiens turned out to be 21%. The “Selectivity Index” value in data set [4] is 9.5; in data set [5] it was 4.8; in data set [6], 0.3; in data set [7], 9.5. The Activity in the data set on RAW264.7 [8] is on record as 73%; in the data set with J774.A1 [9], 81%.

Regarding `CC[C@H](C)[C@H](NC(=O)[C@H](CCCCN)NC(=O)[C@H](CCCCN)NC(=O)[C@H](Cc1ccccc1)NC(=O)[C@H](CCCCN)NC(=O)[C@H](CCCCN)NC(=O)[C@H](Cc1c[nH]c2ccccc12)NC(=O)[C@H](CCCCN)NC(C)=O)C(=O)NCC(=O)N[C@@H](CCCCN)C(=O)N[C@H](C(=O)N[C@@H](CC(C)C)C(=O)N[C@@H](CCCCN)C(=O)N[C@H](C(=O)N[C@@H](CC(C)C)C(N)=O)C(C)C)C(C)C` (Ac-KWKKFKKIGKVLKVL-NH2), the MIC is 0.5 µM (≈ 0.942 µg/mL) in the data set on Escherichia coli; 0.5 µM (≈ 0.942 µg/mL) against Pseudomonas aeruginosa; 16 µM (≈ 30.2 µg/mL) in the data set on Staphylococcus aureus [1]; more than 16 µM with Staphylococcus aureus [2]; 0.25 µM (≈ 0.471 µg/mL) in data set [3]. The Hemolysis in the data set listed under Homo sapiens stood at 9%. In addition, the “Selectivity Index” value was 22 in data set [4], 11 in [5], 0.7 in [6] and 44 in data set [7]. In addition, the Activity in the data set on RAW264.7 [8] was found to be 86%; with J774.A1 [9] it was 88%.

In the case of `CC[C@H](C)[C@H](NC(=O)[C@H](CCCCN)NC(=O)[C@H](CCCCN)NC(=O)[C@H](Cc1ccccc1)NC(=O)[C@H](CC(C)C)NC(=O)[C@H](CCCCN)NC(=O)[C@H](Cc1c[nH]c2ccccc12)NC(=O)[C@H](CCCCN)NC(C)=O)C(=O)NCC(=O)N[C@@H](C)C(=O)N[C@H](C(=O)N[C@@H](CC(C)C)C(=O)N[C@@H](CCCCN)C(=O)N[C@@H](CCCCN)C(=O)N[C@@H](CC(C)C)C(N)=O)C(C)C` (Ac-KWKLFKKIGAVLKKL-NH2), the MIC in the data set on Escherichia coli worked out at 1 µM (≈ 1.84 µg/mL); against Pseudomonas aeruginosa it was 2 µM (≈ 3.68 µg/mL); against Staphylococcus aureus [1], 4 µM (≈ 7.37 µg/mL); against Staphylococcus aureus [2], 8 µM (≈ 14.7 µg/mL); in [3], 0.25 µM (≈ 0.46 µg/mL). Further, in the data set filed under Homo sapiens, the Hemolysis is 4%. Also, the “Selectivity Index” value in data set [4] was 6.25; in data set [5], 6.25; in data set [6], 3; in data set [7], 48. The Activity in the data set with RAW264.7 [8] is reported as 88%; in the data set with J774.A1 [9] it was 74%.

In the case of `CC[C@H](C)[C@H](NC(=O)[C@H](CCCCN)NC(=O)[C@H](CCCCN)NC(=O)[C@H](Cc1ccccc1)NC(=O)[C@H](CC(C)C)NC(=O)[C@H](CCCCN)NC(=O)[C@H](Cc1c[nH]c2ccccc12)NC(=O)[C@H](CCCCN)NC(C)=O)C(=O)NCC(=O)N[C@@H](C)C(=O)N[C@H](C(=O)N[C@@H](CC(C)C)C(=O)N[C@@H](CCCCN)C(=O)N[C@H](C(=O)N[C@@H](CC(C)C)C(N)=O)C(C)C)C(C)C` (Ac-KWKLFKKIGAVLKVL-NH2), the minimum inhibitory concentration (MIC) against Escherichia coli was found to be 0.5 µM (≈ 0.906 µg/mL); against Pseudomonas aeruginosa it was 2 µM (≈ 3.62 µg/mL); against Staphylococcus aureus [1], 0.5 µM (≈ 0.906 µg/mL); with Staphylococcus aureus [2], 1 µM (≈ 1.81 µg/mL); in data set [3], 0.5 µM (≈ 0.906 µg/mL). This compound also yielded a Hemolysis in the data set filed under Homo sapiens of 45%. In addition, the “Selectivity Index” value in [4] was 2.2; in data set [5], 0.56; in data set [6] it was 1.1; in [7] it was 2.2. The results for the Activity with RAW264.7 [10] and in the data set with J774.A1 [11] were 21% and 16%, respectively.

With `CC[C@H](C)[C@H](NC(=O)[C@H](CCCCN)NC(=O)[C@H](CCCCN)NC(=O)[C@H](Cc1ccccc1)NC(=O)[C@H](CC(C)C)NC(=O)[C@H](CCCCN)NC(=O)[C@H](Cc1c[nH]c2ccccc12)NC(=O)[C@H](CCCCN)NC(C)=O)C(=O)NCC(=O)N[C@@H](CCCCN)C(=O)N[C@H](C(=O)N[C@@H](CC(C)C)C(=O)N[C@@H](CCCCN)C(=O)N[C@@H](CCCCN)C(=O)N[C@@H](CC(C)C)C(N)=O)C(C)C` (Ac-KWKLFKKIGKVLKKL-NH2), the MIC in the data set with Escherichia coli was found to be 1 µM (≈ 1.9 µg/mL); in the data set with Pseudomonas aeruginosa, 1 µM (≈ 1.9 µg/mL); with Staphylococcus aureus [1], 4 µM (≈ 7.59 µg/mL); in the data set on Staphylococcus aureus [2], 16 µM (≈ 30.4 µg/mL); in [3], 0.25 µM (≈ 0.475 µg/mL). In the data set filed under Homo sapiens, this compound came in with a Hemolysis of 8%. For the same compound, the “Selectivity Index” value in data set [4] was determined as 12.5; in data set [5], 6.25; in data set [6], 1.5; in data set [7], 50. Moreover, the Activity in the data set with RAW264.7 [8] was 57%; in the data set on J774.A1 [9], 45%.

In the case of `CC[C@H](C)[C@H](NC(=O)[C@H](CCCCN)NC(=O)[C@H](CCCCN)NC(=O)[C@H](Cc1ccccc1)NC(=O)[C@H](CC(C)C)NC(=O)[C@H](CCCCN)NC(=O)[C@H](Cc1c[nH]c2ccccc12)NC(=O)[C@H](CCCCN)NC(C)=O)C(=O)NCC(=O)N[C@@H](CCCCN)C(=O)N[C@H](C(=O)N[C@@H](CC(C)C)C(=O)N[C@@H](CCCCN)C(=O)N[C@H](C(=O)N[C@@H](CC(C)C)C(N)=O)C(C)C)C(C)C` (Ac-KWKLFKKIGKVLKVL-NH2), the MIC against Escherichia coli was found to be 0.5 µM (≈ 0.935 µg/mL); with Pseudomonas aeruginosa, 1 µM (≈ 1.87 µg/mL); in the data set on Staphylococcus aureus [1] it was 1 µM (≈ 1.87 µg/mL); against Staphylococcus aureus [2], 4 µM (≈ 7.48 µg/mL); in data set [3] it was 0.5 µM (≈ 0.935 µg/mL). In the data set listed under Homo sapiens, this compound returned a Hemolysis of 67%. Moreover, the “Selectivity Index” value was determined as 1.5 in data set [4], 0.4 in data set [5], 0.8 in data set [6] and 3 in [7]. Further, the figures for the Activity in the data set with RAW264.7 [8] and with J774.A1 [9] were 56% and 43%, respectively.
